ChEMBL document CHEMBL1177775, “A novel synthesis of 3-aryl coumarins and evaluation of their antioxidant and lipoxygenase inhibitory activity” (Bioorg Med Chem Lett, 2010)
The source made the active and inactive calls. The calls are words filed in the database; no cut-off is given here.

Legend:
Glycine max = assay: Inhibition of soybean lipoxygenase at 100 uM
[1] = tested on: Radical scavenging activity; assay: Antioxidant activity assessed as DPPH radical scavenging activity at 50 uM after 60 mins; assay type: functional
Method in brief: (§1)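 Interaction with the stable DPPH free radical in an iron-free system, with compounds at 50 μM. Readings were taken at 20 and 60 min. Each experiment was run at least in triplicate, and the standard deviation of absorbance was under 10% of the mean.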

[2] = tested on: Radical scavenging activity; assay: Antioxidant activity assessed as DPPH radical scavenging activity at 50 uM after 20 mins; assay type: functional; method in brief: as §1
[3] = Antioxidant activity assessed as inhibition of AAPH-induced lipid peroxidation at 100 uM by UV spectrophotometry; assay type: functional

Row | inhibition (Glycine max) | SMILES | Activity [1] [%] | Activity [2] [%] | inhibition [3] [%]
1 | 40% | CC(Cc1ccc(O)c(O)c1)C(C)Cc1ccc(O)c(O)c1 (stereo not drawn) | 83 | 84 | –
2 | inactive | COc1ccc(-c2cc3ccccc3oc2=O)cc1OC | 7 | 4 | 47
3 | 31% | COc1ccc(-c2c(C)c3ccccc3oc2=O)cc1OC | 10 | 8 | 36
4 | inactive | Cc1c(-c2ccc(Br)cc2)c(=O)oc2ccccc12 | 4 | 3 | 70
5 | inactive | Cc1c(-c2ccc(O)cc2)c(=O)oc2ccccc12 | 9 | 5 | 20
6 | 62% | COc1ccc(-c2c(C)c3ccccc3oc2=O)cc1 | 2 | 5 | 24
7 | – | Cc1c(C)c2c(c(C)c1O)CCC(C)(C(=O)O)O2 (stereo not drawn) | – | – | 63
8 | 6% | Cc1c(-c2ccccc2Br)c(=O)oc2ccccc12 | 3 | 4 | 20
